LMPTP block – LMPTP (human) inhibition; P24666; recombinant LMPTP-A, OMFP fluorogenic substrate, fluorescence intensity; inhibition, % at 20 µM; 0.22% of 360,000 active; AID 651560;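 active = compounds that cut the enzyme signal by at least half of the control window in the single-dose screen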
Target sequence (P24666 whole entry, looked up): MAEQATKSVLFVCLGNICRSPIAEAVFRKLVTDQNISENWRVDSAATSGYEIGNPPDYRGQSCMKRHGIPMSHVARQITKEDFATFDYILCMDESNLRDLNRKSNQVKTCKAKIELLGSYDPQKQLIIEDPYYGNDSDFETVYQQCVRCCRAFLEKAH
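Test system – LMPTP-A phosphatase enzyme · Quantity – 0.625 nM LMPTP-A final · Reagent – OMFP substrate, 400 µM final · Dosing – one test concentration per compound, 20 µM, with 3% DMSO overall · Timing – 50 min enzyme reaction at room temperature, protected from light · Detection – fluorescence intensity · Controls – substrate-only low control, DMSO enzyme-plus-substrate high control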
STEP block – STEP (human) phosphatase inhibition. P54829. recombinant STEP, OMFP fluorogenic substrate, fluorescence. inhibition, % at 20 µM. 0.25% of 360,000 active. AID 588621;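 active = inhibition at 20 µM, scaled per plate between control wells, above about 37%, limit read from the data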
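Assay system: isolated STEP enzyme / Timing: 20 min at room temperature, dark / Doses: 20 µM, 1% DMSO / Technique: fluorescence intensity, excitation 480 nm, emission 540 nm / Reagent: fluorogenic phosphatase substrate OMFP at 25 µM final / Measure: percent inhibition scaled to no-enzyme and uninhibited-enzyme controls, plate-pattern corrected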
PP1 inh – PP1-alpha (human) inhibition in PP5 counter-screen. AID 2235. P62136. 0.9% of 320,000 active. purified PP1alpha, OMFP fluorescence. inhibition, % at 6.7 µM;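 active = inhibition above the mean inhibition of all tested compounds plus 3 SD, computed separately for each screening campaign, cut at about 15% in these data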
Target sequence (P62136 whole entry, looked up): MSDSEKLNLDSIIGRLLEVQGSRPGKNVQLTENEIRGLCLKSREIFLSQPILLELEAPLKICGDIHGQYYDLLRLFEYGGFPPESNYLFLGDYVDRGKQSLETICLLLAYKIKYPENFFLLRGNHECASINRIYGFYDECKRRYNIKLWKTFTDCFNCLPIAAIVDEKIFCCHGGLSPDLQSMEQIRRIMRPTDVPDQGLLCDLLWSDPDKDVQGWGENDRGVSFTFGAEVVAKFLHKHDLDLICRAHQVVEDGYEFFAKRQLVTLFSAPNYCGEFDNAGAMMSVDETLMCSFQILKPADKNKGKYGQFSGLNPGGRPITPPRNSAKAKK
Scp1 inh – blocks human Scp-1 phosphatase activity; Q9GZU7; AID 493091; Recombinant Scp1, phosphopeptide, malachite green phosphate absorbance; 0.88% of 340,000 active; inhibition, % at 20 µM;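 active = inhibition above about 50% at 20 µM, limit read from the data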
Target sequence (Q9GZU7 76-261 limits assumed): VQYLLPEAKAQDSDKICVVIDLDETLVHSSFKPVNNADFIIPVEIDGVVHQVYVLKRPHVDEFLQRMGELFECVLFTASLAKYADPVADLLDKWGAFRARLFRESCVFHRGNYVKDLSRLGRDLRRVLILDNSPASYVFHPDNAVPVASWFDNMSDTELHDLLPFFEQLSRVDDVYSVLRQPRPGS
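Test system – truncated SCP-1 phosphatase (76-261aa) · Reagent – Phosphorylated 17-residue peptide substrate · Incubation – 45 min room-temperature reaction, 5 min colour, 30 min stabiliser · Detection – colorimetric phosphate reagent with accelerator and stabiliser, absorbance at 630 nm · Measure – % inhibition at 20 µM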
PP5 inh – inhibitors of human protein phosphatase 5 (PP5); P53041; purified PP5c, OMFP substrate fluorescence; inhibition, % at 6.7 µM; 0.18% of 320,000 active; AID 1987;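 active = inhibition above the campaign's mean inhibition across all tested compounds plus 3 SD, cut at about 9.5% in these data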
PP1 confirm – human PP1 phosphatase inhibition, confirmation | shares compounds with PP1 inh | purified PP1alpha, OMFP substrate fluorescence | inhibition, % at 6.7 µM | 52% of 1,900 active | AID 2358;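 active = mean PP1 inhibition above a set limit taken from the earlier primary screen, cut at about 15% in these data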
PP5 counter – inhibits human PP5 phosphatase in PP1 counter-screen; inhibition, % at 6.7 µM; shares compounds with PP1 inh; purified PP5c, OMFP fluorescence; 4% of 1,900 active;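 active = mean PP5 inhibition over triplicate wells above about 9.5% taken from the earlier PP1 screen, limit read from the data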
A number is an active result; 0 = inactive; - = not tested or not shown. Most compounds without a hit are left out; they make up all but 1.9% or so of the library.

SMILES	LMPTP block	STEP block	PP1 inh	Scp1 inh	PP5 inh	PP1 confirm	PP5 counter
CC(=O)Nc1ccc(NC(=O)c2ccc(S(=O)(=O)N(C)c3ccccc3)cc2)cc1	0	0	0	0	0	-	-
COCCNC(=O)CSc1ccc(Cl)cc1	0	0	0	0	0	-	-
N#CC1(C#N)C(c2ccccc2)OC23CCCCCC2C1(C#N)C(=N)O3 (stereo not drawn)	0	0	0	0	0	-	-
Cc1cc(N2C(=O)C(O)=C(C(=O)c3ccc(C)o3)C2c2ccc([N+](=O)[O-])cc2)no1 (stereo not drawn)	0	0	18	0	0	0	0
COc1ccc(CN(Cc2cccnc2)C(=S)NCCc2ccccc2)cc1OC	0	0	0	0	0	-	-
COCc1cc(C)nc(N/N=C/c2ccc(-c3ccc(C(=O)O)c(Cl)c3)o2)c1C#N	-	-	0	-	0	-	-
O=C(Nc1ccc(F)cc1)Nc1ccc(N2CCCC2)c(S(=O)(=O)Nc2ccccc2Cl)c1	0	0	24.4	0	0	0	0
O=C(Nc1ccc(N2CCCC2)cc1)c1ccc(Br)cc1	0	0	24	0	0	0	0
CCOC(=O)CSCC(=O)Nc1cc(C)ccc1C	0	0	0	0	0	-	-
CC1CCN(Cc2c(C(=O)N/N=C/c3ccccc3O)nnn2-c2nonc2N)CC1	0	0	22	0	0	17	0
CCC1CCCCN1S(=O)(=O)c1ccc(C(=O)Nc2nnc(C3CC3)o2)cc1 (stereo not drawn)	0	0	23	0	0	26	0
O=C(Cc1ccc(S(=O)(=O)N2CCOCC2)s1)N(Cc1ccccc1)c1ccccc1	0	0	58	0	0	0	0
Cc1ccc(-c2cc(-c3ccco3)c3c(N)c(C(=O)NN)oc3n2)cc1	0	0	18	0	0	0	0
COc1cnc(-c2ccccn2)nc1Oc1ccc(F)cc1F	0	0	21.1	0	0	22.9	0
CCOc1cc(/C=N/N=C(/N)c2nonc2N)cc(Br)c1OCc1ccc(Cl)cc1	0	0	18	0	0	0	0
NC(=O)CC(NC(=O)Cc1cccc2ccccc12)c1ccc(N2CCc3ccccc3C2)c([N+](=O)[O-])c1 (stereo not drawn)	0	0	18	0	0	17	0
O=C(NCCOC(=O)c1ccncc1)c1ccccc1	0	0	0	0	0	-	-
NC(=O)CC(NC(=O)Cc1cccc2ccccc12)c1ccc(N2CCCCCC2)c([N+](=O)[O-])c1 (stereo not drawn)	0	0	0	0	0	-	-
CCOc1ccc(NC(=O)CN2C(=O)CSc3ccc(S(=O)(=O)N4CCCC4)cc32)cc1	0	0	0	0	0	-	-
COc1ccc(NC(=O)CSc2ccc([N+](=O)[O-])cc2)cc1S(=O)(=O)N1CCOCC1	0	0	0	0	0	-	-
CN1C[C@H]2CON(C)[C@H]2C[C@H]1c1cccc(N2CCOCC2)c1	0	0	-	0	-	-	-
Cc1ccc(S(=O)(=O)CCC(=O)OCC(=O)c2ccc(F)cc2)cc1	0	0	31	0	0	0	0
Cc1cc(=O)[nH]c(NNC(=O)c2ccc(Cl)cc2)n1	0	0	-	-	-	-	-
CCOc1ccc(C2C(C(C)=O)=C(O)C(=O)N2CCc2c[nH]c3ccccc23)cc1 (stereo not drawn)	0	0	22	0	0	29	0
COc1ccc(-c2nnn(CC#N)n2)cc1OC	0	0	0	0	0	-	-
SMILES	LMPTP block	STEP block	PP1 inh	Scp1 inh	PP5 inh	PP1 confirm	PP5 counter
O=C(COC(=O)c1cccc2ccccc12)Nc1ncc(C(F)(F)F)cc1Cl	0	0	0	0	0	-	-
O=C(CC(=O)c1ccccc1)Nc1cccc([N+](=O)[O-])c1	0	0	-	-	-	-	-
CCCn1c(=O)c(C(=O)NNC(=O)c2cccc([N+](=O)[O-])c2)c(O)c2ccccc21	0	0	20	0	0	19	0
CN1CCN(C(=O)c2ccc3c(=O)n(CCc4ccccc4)c(=S)[nH]c3c2)CC1	0	0	0	0	0	-	-
O=C(NCCCCc1ccccc1)C12CN(Cc3ccccc3)CC1C(c1ccc([N+](=O)[O-])cc1)=NO2 (stereo not drawn)	0	0	0	0	0	-	-
O=C(N/N=C/c1cccc([N+](=O)[O-])c1O)C(O)(c1ccccc1)c1ccccc1	0	0	0	0	0	-	-
O=C(CCN1CCCCC1)Nn1c(=S)[nH]c2ccccc2c1=O	0	0	0	0	0	-	-
O=C1N=C(N2CCC(Cc3ccccc3)CC2)S/C1=C/c1cn[nH]c1-c1ccccc1	0	0	21	0	0	0	0
Cc1cc(N2C(=O)C(O)=C(C(=O)c3ccc(C)o3)C2c2cccc(Oc3ccccc3)c2)no1 (stereo not drawn)	0	0	29	0	0	29	0
NC(=O)CC(NC(=O)Cc1ccc(Cl)cc1)c1ccc(N2CCC(Cc3ccccc3)CC2)c([N+](=O)[O-])c1 (stereo not drawn)	0	0	22	0	0	0	0
O=C(NNC(=O)C1CCCO1)c1ccc([N+](=O)[O-])cc1 (stereo not drawn)	0	0	0	0	0	-	-
Cc1cc(C)c(NC(=O)CSc2nc3ccc(NC(=O)CSc4nnnn4-c4ccccc4)cc3s2)c(C)c1	0	0	0	0	0	-	-
O=C(O)Cn1nnc(-c2ccc(OCc3ccccc3Cl)cc2)n1	-	-	0	0	0	-	-
CCN(CC)S(=O)(=O)c1ccc(N2CCCC2)c(NC(=O)CN2C(=O)NC3(CCCC3)C2=O)c1	0	0	20.8	0	0	0	0
CCCCC(CC)C(=O)Nc1cc(C(=O)NCc2ccc(C)cc2)ccc1N1CCC2(CC1)CC(c1ccccc1)=NO2 (stereo not drawn)	0	0	18.6	0	0	0	0
CC1(c2nnc(Cc3ccccc3)o2)CC(c2ccccc2)=NO1 (stereo not drawn)	0	0	0	0	0	-	-
CCN(CC)S(=O)(=O)c1ccc(C(=O)Nc2nnc(NC(=S)Nc3ccccc3)s2)cc1	0	0	43	0	0	29	0
CC(C)C1Nc2ccc(C(=O)O)cc2C2C=CCC21 (stereo not drawn)	0	0	0	0	0	-	-
Cc1c(C(=O)N(C)Cc2ccc(F)cc2)sc(=O)n1Cc1ccccc1C#N	0	0	-	-	-	-	-
O=C(Nc1nc(-c2ccccn2)cs1)c1ccc(F)c(S(=O)(=O)N2CCOCC2)c1	0	0	30	0	0	37	0
C=CCC[C@H](Cc1ccc(F)cc1)C(=O)OC[C@@H](Cc1c[nH]c2ccccc12)NC(=O)[C@@H](CC=C)CC(=O)N[C@@H](CO)Cc1ccccc1	0	0	-	0	-	-	-
CCCN(CCC)S(=O)(=O)c1ccc(C(=O)N2CCN(C)CC2)cc1	0	0	-	0	-	-	-
Cc1nnc(NC(=O)Cc2ccc(OCc3c(C)noc3C)cc2)s1	0	0	0	0	0	-	-
O=c1cc(CN2CCc3ccccc32)nc2sccn12	0	0	24	0	0	31	0

Assay outcomes (PubChem)
